Screening data from PubChem BioAssay.
Most compounds without a hit are left out; they make up all but 3.5% or so of the library.
FLuc stim CS: firefly luciferase counter-screen for stimulation assays. P08659. ATPlite luciferase biochemical, luminescence, 10 min; 0 = ATP-free wells, 1 = DMSO control. 200,000 tested, under 10 active. activation factor at 10 µM. AID 1027;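 active = luciferase activation factor, scaled between plate controls, of at least 2 with compound at 10 µM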
Target sequence (P08659 whole entry, looked up): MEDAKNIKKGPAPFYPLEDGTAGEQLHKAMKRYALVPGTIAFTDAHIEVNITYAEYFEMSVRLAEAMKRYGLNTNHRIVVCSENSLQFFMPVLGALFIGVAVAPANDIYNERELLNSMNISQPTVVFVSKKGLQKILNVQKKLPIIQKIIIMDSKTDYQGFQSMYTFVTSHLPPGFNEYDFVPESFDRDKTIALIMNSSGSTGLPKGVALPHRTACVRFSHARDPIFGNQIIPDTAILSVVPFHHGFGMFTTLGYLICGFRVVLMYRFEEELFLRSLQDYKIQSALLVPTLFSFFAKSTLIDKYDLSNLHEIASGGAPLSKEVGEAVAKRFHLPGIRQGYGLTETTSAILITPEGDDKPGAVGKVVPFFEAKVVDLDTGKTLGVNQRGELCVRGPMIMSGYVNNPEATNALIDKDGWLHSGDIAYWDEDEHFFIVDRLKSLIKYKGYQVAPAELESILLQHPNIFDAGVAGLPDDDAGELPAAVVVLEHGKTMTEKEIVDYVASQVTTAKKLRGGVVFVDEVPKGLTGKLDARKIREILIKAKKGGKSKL
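System: cell-free luciferase reagent; medium: PBS as buffer for the ATP substrate; doses: test compounds dosed from 2 mM stocks in 100% DMSO; incubation: 10 min, room temperature; measured by: luminescence from luciferase reaction; read-out: luciferase activation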
NF-kB expr up: raises NF-kB expression in human neuronal cells. NF-kB reporter expression; hits give high values. fold change at 12.5 µM. hit rate 1.6% among 190,000. AID 1239; in the data active = fold change above about 3.3
STAT1 activator: activators of IFN-gamma induced STAT1 signaling | hit rate 2.6% among 200,000 | NIH 3T3 STAT1-luciferase reporter, luminescence; 100% = IFN-gamma alone, no compound | activation (% of control), % at 5.5 µM;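 active = activation above the screen-wide mean activation plus 3 SD, cut at about 130% in these data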;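 note: raw ratio to IFN-gamma control signal so 100% means no change and 0% no light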
APP 5'UTR act: activates APP 5'UTR luciferase reporter; SH-SY5Y APP 5'UTR luciferase reporter, luminescence; zero percent = DMSO vehicle wells; activation, % at 2 µM; hit rate 1% among 190,000;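 active = activation above a set limit, based on mean plus 3 SD of controls, cut at about 140% in these data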
Pf gametocyte: P. falciparum stage V gametocyte viability inhibition; P. falciparum stage V gametocytes, ATP luminescence, 24 h; inhibition, % at 10.9 µM; hit rate 0.065% among 150,000; AID 743093;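 active = inhibition above the mean plus 3 SD of compounds within the control limits, set per campaign, cut at about 38% in these data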;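 note: 0% = DMSO wells and 100% = medium only without gametocytes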
FLuc inhib CS: Photinus pyralis luciferase inhibition counter-screen. P08659. ATPLite firefly luciferase biochemical luminescence, 10 min. inhibition, % at 10 µM. hit rate 1.5% among 200,000. AID 1006;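 active = inhibition above about 50% when tested at 10 µM, limit read from the data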
Active calls of the source: *; / = no result shown.

SMILES | FLuc stim CS | NF-kB expr up | STAT1 activator | APP 5'UTR act | Pf gametocyte | FLuc inhib CS
c1ccc(-c2noc(C34CC5CC(CC(C5)C3)C4)n2)cc1 | 1 | 1.6 | 104 | -8 | / | 0
S=C(Nc1ccccc1)c1nc2ccccc2s1 | 0.9 | 2.4 | 138* | 101 | -32 | 6
N/C(=N\OC(=O)c1cccc(Br)c1)c1ccccc1 | 0.1 | 5.3* | 127 | -4 | 4 | 90*
O=C(c1ccc(Cl)cc1)c1cnc(Nc2ccccc2Cl)s1 | 0.4 | 3.2 | 145* | 116 | -14 | 58*
COC(=O)C1C(O)=CC(=O)CC1C (configuration not stated) | 1 | 1.3 | 98 | 16 | / | -5
COc1ccc(-n2nc3cc(C)c(NC(=O)C(C)C)cc3n2)cc1 | 0.8 | 1.1 | 139* | 83 | / | 19
CC(=O)Nc1ccc(/C=N/N2CCCCC2)cc1 | 0.8 | 2.1 | 135* | 28 | 9 | 22
c1ccc(-c2noc(C3CCCCC3)n2)nc1 | 0.6 | 2.7 | 131* | 101 | / | 35
Clc1ccc2c(c1)[C@H]1OCC[C@H]1[C@@H](c1ccco1)N2 | 0.4 | 1.8 | 104 | 17 | / | 59*
O=C(c1ccc(-n2cccn2)cc1)N1CCc2ccccc2C1 | / | / | / | / | 13 | /
CCOc1cc(/C=C/c2cc(C(=O)O)c3ccccc3n2)ccc1O | 0.3 | 1.6 | 103 | 3 | -35 | 73*
O=S(=O)(NC1CCc2ccccc21)c1ccc(S(=O)(=O)N2CCCC2)cc1 (configuration not stated) | 1.1 | 0.82 | 84 | -7 | 15 | -9
Cc1cc(C(=O)CSc2ccc3c(c2)OCCO3)c(C)n1C1CC1 | 0.9 | 2.5 | 133* | 56 | -3 | 13
O=C(CSc1n[nH]c(=O)[nH]c1=O)NC1CCCCC1 | / | / | / | / | 17 | /
O=C(/C=C/Nc1ccc(F)cc1F)c1ccco1 | 0 | 4.9* | 28 | 152* | / | 97*
Cc1ccnc(NC(=O)/C=C/c2cccs2)c1 | 0.1 | 1.1 | 137* | 191* | / | 92*
COc1cc(OC)cc(-c2nnc(Nc3nc4c(F)cccc4s3)o2)c1 | 1 | 2.4 | 94 | 16 | / | 2
CC(=O)Oc1ccc(Cl)cc1/C=C/c1ccc2ccccc2n1 | 1 | 7.3* | 95 | 88 | / | -2
Cc1ccc(C(=O)Nc2ccc3nccnc3c2)cc1 | 0.1 | 8.4* | 93 | 145* | -11 | 89*
COc1ccc(Cl)cc1C(=O)O/N=C(\N)c1ccncc1 | / | / | / | / | 10 | /
CCOc1ccc(-c2cc(N3C(=O)Nc4ccccc4N3O)on2)cc1 | 0.2 | 1.2 | 88 | 13 | / | 76*
CC(=O)c1ccc2noc(-c3ccccc3)c2c1 | 1 | 1.2 | 102 | -10 | -1 | -4
O=C(NC1CCCCCCC1)c1ccc2c(c1)OCO2 | 0.6 | 6.9* | 125 | 153* | / | 43
Cc1nc(C)c(-c2ccn(C(=O)NC(C)C)n2)s1 | / | / | / | / | 10 | /
Nc1ccc2nc(-c3cccnc3)[nH]c2c1 | 0.9 | 1.1 | 108 | / | / | 12
SMILES | FLuc stim CS | NF-kB expr up | STAT1 activator | APP 5'UTR act | Pf gametocyte | FLuc inhib CS
CCCC(=O)Nc1cc(-c2nc3ncccc3o2)ccc1Cl | / | / | / | / | -6 | /
CC(C)=CC1C=C(C)C(C)C2C(=O)NNC(=O)C12 (configuration not stated) | 1 | 1.2 | 99 | 12 | / | -3
CCNC(=O)Nc1nc2ccccc2s1 | 0.8 | 2.6 | 146* | 77 | -5 | 24
C/C(N)=C(/C#N)C(=O)CSc1nnc(-c2ccccc2Br)o1 | 1 | 5.5* | 138* | 198* | -15 | 0
CCc1ccccc1NC(=O)CC(O)(C(=O)OC)C(F)(F)F (configuration not stated) | 1.2 | 1.1 | 105 | -9 | / | -20
CCOC(=O)c1c2ccccc2[n+]([O-])n1[C@@H](C)C(N)=O | / | / | / | / | 22 | /
Cc1ccnc(NC(=S)NC(=O)/C=C/c2ccco2)c1 | 0.6 | 2.4 | 144* | 86 | / | 39
CCCCN(Cc1ccccc1)C(=O)C1CCN(S(=O)(=O)c2c(C)noc2C)CC1 | 1 | 1.2 | 97 | -5 | -13 | 3
O=C(NC(=S)Nc1ccccn1)c1ccco1 | 0.7 | 2.3 | 132* | 100 | 3 | 28
COc1ccc(C2CC(=O)c3ccccc3O2)cc1 (configuration not stated) | 1 | 3.8* | 113 | 58 | 15 | -1
O=C(O)c1cc(-c2ccc3c(c2)OCO3)nc2ccccc12 | 0.6 | 1.5 | 104 | 106 | / | 45
O=C(c1ccc(CS(=O)(=O)c2cccc(C(F)(F)F)c2)o1)N1CCN(c2ccccn2)CC1 | 1.1 | 0.85 | 94 | 1 | 8 | -8
Cc1cccc(N/C(N)=N/c2nc(CSc3ccc(Cl)cc3)cc(=O)[nH]2)c1 | / | / | / | / | -18 | /
COc1ccc(-c2csc(N3C(=O)C4C5c6ccccc6C(c6ccccc65)[C@@H]4C3=O)n2)cc1 (some centres not stated) | 1.1 | 0.97 | 102 | -18 | -6 | -7
Cc1ccc(C(=O)NCCCc2ccccc2)c(C)c1 | 0.9 | 1.1 | 136* | 160* | / | 12
Cc1ccc(S(=O)(=O)c2c(C)nn(C(C)(C)C)c2OC(=O)c2ccco2)cc1 | 1 | 1.1 | 138* | -8 | -16 | 3
Cc1cccc(NC(=O)c2ccoc2C)n1 | 1 | 1.3 | 103 | 16 | 20 | -1
C/C(=N\N(Cc1ccccc1)c1ccccc1)c1ccncc1 | 1.1 | 1.1 | 91 | 10 | -17 | -7
Cc1nn2cc(-c3ccc(Cl)cc3)nc2s1 | 0.6 | 8* | 118 | 158* | -7 | 35
CCCCSc1nnc2n(CCc3ccccc3)c(=O)c3c4c(sc3n12)COC(C)(C)C4 | 1.1 | 0.9 | 104 | 8 | / | -5
Cc1ccc(C(=O)NC(C(=O)NC2CCCC2)c2ccccc2)cc1 (configuration not stated) | / | / | / | / | -3 | /
Cc1ccccc1Nc1nnc(SCC2CCCCO2)s1 (configuration not stated) | 0.4 | 6.1* | 129* | 146* | -20 | 60*
O=c1sc2ccccc2n1CCCOc1ccccc1 | 0.9 | 2.8 | 131* | 71 | / | 14
CCC(=O)Nc1ccc2oc(-c3cccc(C)c3)nc2c1 | 0.3 | 3.5* | 103 | 190* | 4 | 71*
CCCC(=O)Nc1ccc2oc(=O)ccc2c1 | 1 | 1.5 | 108 | -12 | 13 | 4
SMILES | FLuc stim CS | NF-kB expr up | STAT1 activator | APP 5'UTR act | Pf gametocyte | FLuc inhib CS
CC(C)CC(=O)Nc1ccc(C(=O)Nc2cccc(O)c2)cc1 | 0.8 | 2 | 132* | 68 | -4 | 22
CCc1ccc(OCc2nc(-c3ccccn3)no2)c(Br)c1 | 0.5 | 3.2 | 100 | 181* | / | 55*
COc1ccc(-c2nc3ccccc3s2)cc1 | 0.1 | 3.2 | 33 | 169* | 5 | 92*
Brc1ccc(-c2nnc(-c3ccc4c(c3)OCO4)o2)o1 | 0.4 | 4* | 115 | 5 | 10 | 60*
O=c1c2ccccc2nc(SCc2cccc(F)c2)n1C1CCCC1 | 1.1 | 1.5 | 101 | -7 | -21 | -5
CCCN=Cc1sc2ccc(OCC)cc2c1O | 0.9 | 1.8 | 130* | 45 | / | 10
CCc1ccc(OCC(=O)NC(NC(=S)Nc2ccc(Cl)cc2)C(Cl)(Cl)Cl)cc1 (configuration not stated) | 1.1 | 1 | 99 | -13 | 10 | -10
COc1ccc2occ(C(=O)c3cccs3)c2c1 | 0.7 | 4.3* | 128 | 55 | -17 | 33
COC(=O)C(=Cc1ccc(OCc2ccc([N+](=O)[O-])cc2)c(OC)c1)C(=O)OC | 1 | 4.4* | 122 | 17 | / | -1
